E-selectin induc = induces E-selectin expression in human endothelial cells | AID 686992 | HUVEC E-selectin immunofluorescence imaging; normalized: neutral wells 0, TNF-alpha wells 100 | activation, % at 7.58 µM | actives 0.37% (n = 260,000) | P16581;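 active means mean E-selectin-positive cell signal at least 10% of the positive control, reached in at least 60% of replicates, without over 20% cell loss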
Target sequence (P16581 whole entry, looked up): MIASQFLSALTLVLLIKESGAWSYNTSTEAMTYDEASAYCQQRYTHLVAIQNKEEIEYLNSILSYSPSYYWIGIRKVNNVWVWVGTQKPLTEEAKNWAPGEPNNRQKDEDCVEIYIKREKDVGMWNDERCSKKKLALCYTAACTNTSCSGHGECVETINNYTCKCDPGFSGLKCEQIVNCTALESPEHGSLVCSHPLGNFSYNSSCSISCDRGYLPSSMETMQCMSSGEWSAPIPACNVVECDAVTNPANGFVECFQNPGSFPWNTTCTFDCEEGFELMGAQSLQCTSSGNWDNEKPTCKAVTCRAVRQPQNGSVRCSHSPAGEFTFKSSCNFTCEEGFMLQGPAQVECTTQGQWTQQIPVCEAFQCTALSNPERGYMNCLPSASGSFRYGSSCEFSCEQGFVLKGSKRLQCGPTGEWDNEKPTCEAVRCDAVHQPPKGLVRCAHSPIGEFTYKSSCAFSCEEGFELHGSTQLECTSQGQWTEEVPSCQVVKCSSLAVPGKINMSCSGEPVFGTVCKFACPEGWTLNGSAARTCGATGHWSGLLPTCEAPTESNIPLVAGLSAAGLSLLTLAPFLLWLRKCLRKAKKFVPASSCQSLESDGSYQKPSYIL
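Read-out: % PE-positive cells | Test system: HUVEC | Doses: One compound dose added by pin transfer | Buffer or medium: EGM-2 over gelatin coat | Signal: Immunofluorescence imaging | Benchmarks: TNF-alpha, DMSO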
XiGFP reactiv = activators of X-chromosome reactivation in mouse fibroblasts | XiGFP mouse fibroblasts, % GFP-positive cells imaging, 3 d; cells co-treated with 5-aza-dC sensitizer; scaled so ellipticine positive control = 100% | activation, % at 7.58 µM | actives 0.055% (n = 360,000) | AID 743238;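 active means mean normalized replicate activation at least 10% and every replicate at or above 10%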;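 further: 0% = median of on-plate neutral control wells and 100% = ellipticine 6 µM median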
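Material: SV40-immortalized XiGFP fibroblast cells, line 68-5-11 | Buffer or medium: DMEM containing 5-aza-dC | Dosing: One concentration, pinned | Times: 3 d treatment, 15 min room-temperature fixation | Controls: Ellipticine 6 µM positive control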
Ecoli rRNA inh = inhibitors of bacterial rRNA selective over humanized ribosomes; E. coli WT GFP vs humanized-ribosome RFP mutants, fluorescence, 24 h; active compounds read low; DMSO median 0, no signal -100; GFP signal change (wild-type ribosome), % (no concentration beside the values); actives 1.6% (n = 350,000); AID 720706;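 active means significant combined selectivity score with lowered wild-type GFP, culture density cut under 30%, mutant RFP and density less affected; inactive means any of these conditions unmet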
RAD54 inh = RAD54 (human) branch migration inhibition | inhibition, % at 10.4 µM | actives 0.14% (n = 360,000) | RAD54 Holliday junction branch migration, FAM/BHQ fluorescence | Q92698;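 active means mean normalized replicate activity at least 40 and at least half of replicates scoring 40 or more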;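 further: 0% = median of neutral control wells and 100% = median of positive control wells; inhibitors cause a drop in the FAM fluorescence signal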
PglD DTNB = blocks C. jejuni PglD acetyltransferase activity. purified PglD enzyme, DTNB colorimetric CoA detection. inhibition, % at 12.5 µM. actives 0.098% (n = 360,000); in the data active means inhibition above about 16%, passing the limit was not always enough
RAD52 inh = blocks human RAD52 DNA annealing; recombinant RAD52 DNA annealing, FRET fluorescence; AID 651710; inhibition, % at 18.7 µM; actives 0.46% (n = 360,000);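 active means every replicate showing at least 50% inhibition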
Numbers without * were called inactive; x = not tested or not shown; ! = not confirmed by another sample. Compounds with a hit are over-represented: about 2% of the library has one in this group of screens.

SMILES	E-selectin induc	XiGFP reactiv	Ecoli rRNA inh	RAD54 inh	PglD DTNB	RAD52 inh
CCCN[C@H]1CCc2nc(N)sc2C1	0	0	x	-2	-5	45
COCC(=O)N(C)C[C@@H]1Oc2cc(-c3ccc(F)cc3)ccc2S(=O)(=O)N([C@H](C)CO)C[C@H]1C	58*!	0	-6	-5	-2	-9
O=C1C(Nc2cccc(O)c2)=C(N2CCCCC2)C(=O)c2ccccc21	x	x	x	7	-6	x
N#Cc1c(-c2ccccc2)nc(SCC(=O)Nc2ccccc2)[nH]c1=O	0	0	x	-3	4	x
C/C(=N/OC(=O)c1ccccc1Br)c1ccc(C)cc1	4	0	-18*	0	-5	-13
CC(C)c1c(C(=O)N/N=C/c2c[nH]c3ccccc23)nnn1-c1nonc1N	x	0	-18*	-2	3	-22
CC(=O)Oc1ccc(/C=C2/CCc3ccccc3C2=O)cc1	3	0	-31*	0	3	-10
CN(C)CCn1c2ccccc2c2nc3ccc([N+](=O)[O-])cc3cc21	-9	1	-32*	29	1	37
N#Cc1cccc(-c2ccc([C@@H]3[C@@H]4CN(S(=O)(=O)c5ccc(-c6ccccc6)cc5)C[C@H]3N4)cc2)c1	0	0	2	x	x	-7
CCCC#Cc1ccc2c(c1)O[C@@H](CN(C)S(=O)(=O)c1cccc(OC)c1)[C@@H](C)CN([C@@H](C)CO)S2(=O)=O	98*	0	0	7	-3	-3
CCc1ccc(NC(=O)C(C)OC(=O)c2ccc(N3CCCC3)c([N+](=O)[O-])c2)cc1 (stereo unspecified)	26*	0	-3	x	x	-3
O=C(Nc1ccc(Cl)cc1)N[C@H]1CC[C@@H](CCn2cc(Cc3ccccc3)nn2)O[C@@H]1CO	-2	0	-3	-3	0	-2
CN(C)C(CNC(=O)C1CC(=O)N(Cc2ccccc2)C1)c1ccccc1 (stereo unspecified)	-2	0	10	-4	0	-1
Cc1[nH]nc(N2CCCCC2)c1[N+](=O)[O-]	x	x	x	-1	-2	x
O=C(NCc1ccccn1)C(=O)C1C(=O)Nc2ccccc21 (stereo unspecified)	x	0	13	x	x	-21
COc1cccc(CN2C[C@@H]3N[C@H](C2)C3c2ccc(-c3cccc(C#N)c3)cc2)c1 (stereo partly specified)	0	0	-60	x	x	55*
CC(=O)NC(=S)Nc1sc2c(c1C(N)=O)CCC(C)C2 (stereo unspecified)	x	0	-28*	x	x	0
CC1=C(C(=O)OC2CCCCCC2)C(c2ccc(C)o2)C2=C(CCCC2=O)N1 (stereo unspecified)	x	x	-3	-7	4	1
C[C@H]1CCCCO[C@H](CN(C)CC2CCCCC2)[C@@H](C)CN([C@@H](C)CO)C(=O)c2cc(NC(=O)c3ccccc3)ccc2O1	1	0	-5	9	0	-178
O=C(CNc1ccc(Br)cc1)c1ccc(O)cc1	x	0	-45*	x	x	-9
COc1ccc2cc(CN(CC3CCCO3)S(=O)(=O)c3ccccc3Cl)c(=O)[nH]c2c1 (stereo unspecified)	x	x	-36*	-9	4	-8
O=S1(=O)c2ccc(Br)cc2OCCC2CCCCN21 (stereo unspecified)	0	0	-21*	x	x	-12
CCCCN(CC)CCCNC(=O)c1cc2c(=O)[nH]c3ccccc3c2s1	x	0	6	39	-5	16
CC(C)NC(=O)c1cc2cc([N+](=O)[O-])ccc2s1	x	x	x	-7	9	x
CCOc1ccc(OCc2ccc(C(=O)N3CCc4ccccc4C3)o2)cc1	x	x	-28*	-7	0	-25
SMILES	E-selectin induc	XiGFP reactiv	Ecoli rRNA inh	RAD54 inh	PglD DTNB	RAD52 inh
Cc1ccc(S(=O)(=O)Nc2cc(-c3ccccc3)nn2C)cc1Cl	53*	0	-27	-1	1	-25
C[C@@H]1CN([C@@H](C)CO)C(=O)c2cc(NC(=O)c3ccncc3)ccc2O[C@@H]1CN(C)Cc1ccc2c(c1)OCO2	-1	0	-1	-8	0	4
CCOC(=O)Cc1nn(Cc2ccccc2)c(=O)c2ccccc12	0	0	-26*	x	x	3
COC(=O)c1ccc(OCC2c3cc(OC)c(OC)cc3CCN2C(C)=O)cc1 (stereo unspecified)	1	0	8	4	-4	1
CC=Cc1ccc2n(c1=O)C[C@@H]1[C@@H](CO)[C@H](C(=O)NCCOC)[C@H]2N1Cc1nccs1 (mixture of isomers)	0	1	1	1	19*	4
CC(C)NC(=O)Nc1ccc2c(c1)CC(=O)N([C@H](C)CO)C[C@H](C)[C@H](CN(C)Cc1ccc(Cl)c(Cl)c1)O2	59*	0	-4	-15	-1	-27
Cc1cc(C)c(-n2c(SCc3nc4ccccc4s3)n[nH]c2=O)c(C)c1	x	0	-24*	x	x	-17
Nc1nonc1-n1nnc(C(=O)N/N=C/c2ccc(OCc3ccccc3)cc2)c1COc1ccc(F)cc1	-1	0	8	1	3	-6
Cc1ccc(C(=O)Nc2scc(-c3ccccc3)c2C(=O)O)o1	-4	0	-34*	x	x	-2
Cc1noc(C)c1S(=O)(=O)Nc1ccc2c(c1)C(=O)N([C@H](C)CO)C[C@H](C)[C@H](CN(C)C(=O)C1CCCCC1)OCCCC[C@@H](C)O2	0	0	1	-3	-1	-9
CC(C)NC(=O)N(C)C[C@@H]1OCCCC[C@@H](C)Oc2ccc(NS(=O)(=O)c3cccs3)cc2C(=O)N([C@H](C)CO)C[C@H]1C	x	0	-2	-1	0	16
Cn1c(O)c(C2=c3ccccc3=NC2=O)[nH]c1=S	x	0	x	x	x	x
O=C(Cc1ccccc1)N/N=C/c1ccc2c(c1)OCO2	x	0	12	x	x	-22
O=C(NC1CCCC1)c1cc(-c2ccccc2O)on1	47*	0	-6	1	-1	-8
Cc1noc(C)c1NC(=O)Nc1ccc2c(c1)C(=O)N([C@@H](C)CO)C[C@@H](C)[C@H](CN(C)S(=O)(=O)c1ccc(F)cc1)OCCCC[C@H](C)O2	0	0	-1	0	-1	28
Cc1cccc(NS(=O)(=O)c2ccc3[nH]c(=O)cc(C(=O)O)c3c2)c1	0	0	-15*	x	x	-3
COc1ccc2c3c([nH]c2c1)[C@H](CO)N(C(=O)CN1CCOCC1)CC31CN(CC2CCCC2)C1	0	0	2	x	x	-3
CC(=O)n1cc(/C=N/NC(=O)c2cccc(O)c2)c2ccccc21	0	0	-23*	14	-1	-35

Screening results (PubChem BioAssay)
